Results: ChEMBL document CHEMBL2086276, “Synthesis and evaluation of mutual prodrugs of ibuprofen with menthol, thymol and eugenol” (Eur J Med Chem, 2012)

Key:
[1] = Octanol-buffer partition coefficient, log P of the compound by HPLC analysis; type: physicochemical
How it was run: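 100 mg compound in 10 mL aqueous phase plus 10 mL octanol, shaken 1 h, left 2 h at 25 °C. Each phase quantified by HPLC: C18 column, […], 1.0 mL/min, UV 254 nm. Partition coefficient = organic-phase over aqueous-phase concentration; also computed in silico.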

[2] = Chemical stability of the compound assessed as hydrolysis in HCl buffer at pH 1.2 by HPLC analysis; type: physicochemical
How it was run: (§1)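 Hydrolysis at 37 °C in sealed screw-cap vials in a water bath; pH 1.2 HCl, pH 7.4 phosphate or pH 10.0 NaOH buffer, 20 mM total buffer, ionic strength held at 0.5 M with KCl. Sampled at 15, 30, 60, 120, 240 min; ester and ibuprofen quantified by HPLC. Pseudo-first-order Kobs = 2.303/t·log(a/(a−x)); t1/2 = 0.693/Kobs.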

[3] = Half life of the compound in phosphate buffer at pH 7.4; type: physicochemical; how it was run: as §1
[4] = Half life of the compound in NaOH buffer at pH 10 by HPLC analysis; type: physicochemical; how it was run: as §1
Rattus norvegicus [5] = assay: Antiinflammatory activity in po dosed Wistar rat assessed as inhibition of carrageenan-induced paw edema at dose molecularly equivalent to ibuprofen administered 30 mins prior to carrageenan challenge measured after 1 hr; type: functional
Rattus norvegicus [6] = assay: Antiinflammatory activity in po dosed Wistar rat assessed as inhibition of carrageenan-induced paw edema at dose molecularly equivalent to ibuprofen administered 30 mins prior to carrageenan challenge measured after 2 hrs; type: functional
Rattus norvegicus [7] = assay: Antiinflammatory activity in po dosed Wistar rat assessed as inhibition of carrageenan-induced paw edema at dose molecularly equivalent to ibuprofen administered 30 mins prior to carrageenan challenge measured after 3 hrs; type: functional
Rattus norvegicus [8] = assay: Antiinflammatory activity in po dosed Wistar rat assessed as inhibition of carrageenan-induced paw edema at dose molecularly equivalent to ibuprofen administered 30 mins prior to carrageenan challenge measured after 4 hrs; type: functional
Rattus norvegicus [9] = assay: Antiinflammatory activity in po dosed Wistar rat assessed as inhibition of carrageenan-induced paw edema at dose molecularly equivalent to ibuprofen administered 30 mins prior to carrageenan challenge measured after 5 hrs; type: functional
Rattus norvegicus [10] = assay: Antiinflammatory activity in po dosed Wistar rat assessed as inhibition of carrageenan-induced paw edema at dose molecularly equivalent to ibuprofen administered 30 mins prior to carrageenan challenge measured after 6 hrs; type: functional
Rattus norvegicus [11] = assay: Gastrotoxicity in 24 hrs fasted po dosed Wistar rat assessed as ulcer index at dose molecularly equivalent to ibuprofen after 6 hrs; type: toxicity, organism-based; details: in vivo
How it was run: (§2)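 Rats fasted 24 h, then dosed orally as suspension in 0.5% acacia, 150 mg/kg ibuprofen or molar equivalent of prodrug; n = 6 per group. Killed 6 h after dosing, food and water then ad libitum. Stomach opened, rinsed with 5 mL saline, inspected under magnifier, ulcers scored by severity; ulcer index is the group mean, ± SEM.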

Rattus norvegicus [12] = assay: Gastrotoxicity in 24 hrs fasted Wistar rat assessed as ulcer index at 150 mg/kg, po after 6 hrs; type: toxicity, organism-based; parameters: dose 150 mg/kg, route oral; details: in vivo; how it was run: as §2
Rattus norvegicus [13] = assay: Antiinflammatory activity in Wistar rat model assessed as inhibition of carrageenan-induced paw edema at 20 mg/kg, po administered 30 mins prior to carrageenan challenge measured after 5 hrs; type: functional
Rattus norvegicus [14] = assay: Antiinflammatory activity in Wistar rat model assessed as inhibition of carrageenan-induced paw edema at 20 mg/kg, po administered 30 mins prior to carrageenan challenge measured after 4 hrs; type: functional
Rattus norvegicus [15] = assay: Antiinflammatory activity in Wistar rat model assessed as inhibition of carrageenan-induced paw edema at 20 mg/kg, po administered 30 mins prior to carrageenan challenge measured after 1 hr; type: functional
Rattus norvegicus [16] = assay: Antiinflammatory activity in Wistar rat model assessed as inhibition of carrageenan-induced paw edema at 20 mg/kg, po administered 30 mins prior to carrageenan challenge measured after 2 hrs; type: functional
Rattus norvegicus [17] = assay: Antiinflammatory activity in Wistar rat model assessed as inhibition of carrageenan-induced paw edema at 20 mg/kg, po administered 30 mins prior to carrageenan challenge measured after 3 hrs; type: functional
Rattus norvegicus [18] = assay: Antiinflammatory activity in Wistar rat model assessed as inhibition of carrageenan-induced paw edema at 20 mg/kg, po administered 30 mins prior to carrageenan challenge measured after 6 hrs; type: functional

logP [1]	Stability [2]	half-life [3] [h]	half-life [4] [h]	Structure (SMILES)	inhibition (INH) (Rattus norvegicus [5]) [%]	inhibition (INH) (Rattus norvegicus [6]) [%]	inhibition (INH) (Rattus norvegicus [7]) [%]	inhibition (INH) (Rattus norvegicus [8]) [%]	inhibition (INH) (Rattus norvegicus [9]) [%]	inhibition (INH) (Rattus norvegicus [10]) [%]	UI (Rattus norvegicus [11])	UI (Rattus norvegicus [12])	inhibition in vivo at 20 mg/kg (Rattus norvegicus [13]) [%]	inhibition in vivo at 20 mg/kg (Rattus norvegicus [14]) [%]	inhibition in vivo at 20 mg/kg (Rattus norvegicus [15]) [%]	inhibition in vivo at 20 mg/kg (Rattus norvegicus [16]) [%]	inhibition in vivo at 20 mg/kg (Rattus norvegicus [17]) [%]	inhibition in vivo at 20 mg/kg (Rattus norvegicus [18]) [%]
6.69	Stable	6.01	2.72	CC(C)Cc1ccc(C(C)C(=O)OC2CC(C)CCC2C(C)C)cc1 (stereo unspecified)	31.58	34.08	48.49	55	64.01	66.84	0.91	–	–	–	–	–	–	–
6.27	Stable	5.19	2.42	Cc1ccc(C(C)C)c(OC(=O)C(C)c2ccc(CC(C)C)cc2)c1 (racemic)	29.36	32.52	47.63	55.17	61.5	64.01	0.83	–	–	–	–	–	–	–
5.63	Stable	2.84	1.34	C=CCc1ccc(OC(=O)C(C)c2ccc(CC(C)C)cc2)c(OC)c1 (racemic)	27.93	31.43	48.06	55.26	56.17	60.33	1.08	–	–	–	–	–	–	–

Structure (SMILES)	logP [1]	Stability [2]	half-life [3] [h]	half-life [4] [h]	inhibition (INH) (Rattus norvegicus [5]) [%]	inhibition (INH) (Rattus norvegicus [6]) [%]	inhibition (INH) (Rattus norvegicus [7]) [%]	inhibition (INH) (Rattus norvegicus [8]) [%]	inhibition (INH) (Rattus norvegicus [9]) [%]	inhibition (INH) (Rattus norvegicus [10]) [%]	UI (Rattus norvegicus [11])	UI (Rattus norvegicus [12])	inhibition in vivo at 20 mg/kg (Rattus norvegicus [13]) [%]	inhibition in vivo at 20 mg/kg (Rattus norvegicus [14]) [%]	inhibition in vivo at 20 mg/kg (Rattus norvegicus [15]) [%]	inhibition in vivo at 20 mg/kg (Rattus norvegicus [16]) [%]	inhibition in vivo at 20 mg/kg (Rattus norvegicus [17]) [%]	inhibition in vivo at 20 mg/kg (Rattus norvegicus [18]) [%]
CC(C)Cc1ccc(C(C)C(=O)O)cc1 (racemic) [IBUPROFEN]	3.71	–	–	–	–	–	–	–	–	–	–	2.41	46.8	44	18.3	22.1	40.9	47.6
